# Experimental data collected from several papers.
# Protocols differ between the studies behind these lines.
# Organism: Leishmania donovani
# Read-out: parasite growth
Structure (SMILES),technique,cell line,concentration,time,setting,quantity,result
C[C@@H]1[C@H](O)[C@@H](C)/C=C/C=C/C=C/C=C/C=C/C=C/C=C/[C@H](O[C@@H]2O[C@H](C)[C@@H](O)[C@H](N)[C@@H]2O)C[C@@H]2O[C@](O)(C[C@@H](O)C[C@@H](O)[C@H](O)CC[C@@H](O)C[C@@H](O)CC(=O)O[C@H]1C)C[C@H](O)[C@H]2C(=O)O,,,,,promastigote,IC50,135 nM
Fc1cccc(Nc2nc(-c3ccccn3)nc3ccccc23)c1,imaging,THP-1,,,"intracellular, amastigote",IC50,790 nM
CCCCCCCC/C=C\CCCCCCCCCCCCOP(=O)([O-])OCC[N+](C)(C)C,resazurin,,50 µM,72 h,promastigote,inhibition,108%
COc1cc(NC(C)CCCNC(=S)NCCCC(C)Nc2cc(OC)cc3cccnc23)c2ncccc2c1.Cl.Cl (stereo not drawn),resazurin,,,,promastigote,IC50,4 to 9 µg/mL
C[C@@H]1[C@H](O)[C@@H](C)/C=C/C=C/C=C/C=C/C=C/C=C/C=C/[C@H](O[C@@H]2O[C@H](C)[C@@H](O)[C@H](N)[C@@H]2O)C[C@@H]2O[C@](O)(C[C@@H](O)C[C@@H](O)[C@H](O)CC[C@@H](O)C[C@@H](O)CC(=O)O[C@H]1C)C[C@H](O)[C@H]2C(=O)O,MTT,,,48 h,amastigote,IC90,1800 nM
COc1ccccc1-c1n[nH]c2nc(NC3CCN(C(=O)Cc4ccc(OCCOCCNC(=O)OC(C)(C)C)cc4)CC3)ncc12,,,,,amastigote,EC50,4200 nM
N=C(N)c1ccc(OCCCCCOc2ccc(C(=N)N)cc2)cc1,resazurin,,,72 h,promastigote,IC90,8.77 µg/mL
CCCCCCCCCCCCCCCCOP(=O)([O-])OCC[N+](C)(C)C,resazurin,,25 µM,72 h,promastigote,inhibition,100%
COc1ccccc1-c1n[nH]c2nc(N[C@H]3CC[C@H](NS(=O)(=O)CCCOCCOCCN)CC3)ncc12,,,,,amastigote,EC50,4210 nM
COc1cc(NC(C)CCCNC(=S)NCCCC(C)Nc2cc(OC)cc3ccc(C(C)(C)C)nc23)c2nc(C(C)(C)C)ccc2c1.Cl.Cl (stereo not drawn),resazurin,,,,promastigote,IC90,20 to 31 µg/mL
COc1ccccc1-c1n[nH]c2nc(NC3CCN(C(=O)Cc4ccc(OCCOCCN)cc4)CC3)ncc12,,,,,amastigote,EC50,1990 nM
c1ccc(CNc2nc(-c3ccccn3)nc3ccccc23)cc1,imaging,THP-1,,,"intracellular, amastigote",IC50,1100 nM
